These results are taken from ChEMBL document CHEMBL1131003, “Nonsymmetric P2/P2' cyclic urea HIV protease inhibitors. Structure-activity relationship, bioavailability, and resistance profile of monoindazole-substituted P2 analogues” (J Med Chem, 1998).

The target in data set [1] is Human immunodeficiency virus type 1 protease (Human immunodeficiency virus 1, UniProt Q72874). The data set is described as follows: Inhibitory activity against HIV protease. In short, it runs like this:
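Ki for HIV protease, measured by cleavage of a fluorescent substrate with HPLC analysis, following the earlier method.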

For data set [2], the target named is Human immunodeficiency virus type 1 protease (Human immunodeficiency virus 1) (UniProt Q72874). The data set is described as follows: Antiviral activity against mutant virus HIV-1 mutant (84V) strain. The data set is classed as functional. In short, it runs like this: (§1)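 I84V single and I84V/V82F double mutant HIV-1, both from in vitro selection under a cyclic urea inhibitor. IC90 measured by yield reduction assay.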

For data set [3] the target is unchanged. Description: Antiviral activity against mutant virus HIV-1 mutant (84V/82F) strain. The data set is classed as functional. The essentials: as §1
A short description of data set [4]: Peak plasma concentration was measured in dogs. The following applies: dog. The data set is classed as ADME, organism-based, Canis lupus familiaris.
The target of data set [5] is Human immunodeficiency virus type 1 protease (Human immunodeficiency virus 1) (UniProt Q72874). Description: Antiviral activity against ritonavir virus (HIV-1 mutated at 46I/63P/71V/82F/84V and resistant to ritonavir). The data set is classed as functional. The essentials: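 Mutant HIV-1 viruses carrying protease substitutions seen in ritonavir- or indinavir-treated patient isolates; the ritonavir virus carries 46I/63P/71V/82F/84V. IC90 read from a viral p24 readout, following the earlier method.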

In data set [6] the test system is MT2. Description: Antiviral potency evaluated by measuring accumulation of viral RNA transcripts 3 days after infection of MT-2 cells with HIV-1 RF. The data set is classed as functional. The following applies: Homo sapiens, MT2, 72 h.
Data set [7] concerns the target Human immunodeficiency virus type 1 protease (Human immunodeficiency virus 1) (UniProt Q72874). The data set is described as follows: Antiviral activity against indinavir virus (HIV-1 mutated at 10R/63P/71V/82T/84V and resistant to indinavir).

For orientation: Ki means the dissociation constant of the complex between target and ligand, obtained from inhibition or displacement. Lower therefore signals a stronger hold on the target. A word on the Cmax: it is the peak of the concentration-time curve. The term IC90 denotes the concentration at which the effect reaches the 90% level.

Consider `O=C(Cc1ccccn1)c1cccc(CN2C(=O)N(Cc3ccc4[nH]ncc4c3)[C@H](Cc3ccccc3)[C@H](O)[C@@H](O)[C@H]2Cc2ccccc2)c1`, for which the affinity in data set [1] corresponds to a Ki of 0.073 nM. The IC90 mutant/IC90 WT came to 1 in data set [2], 5 in data set [3] and 10 in data set [5]. The Cmax in data set [4] stood at 700 nM. In data set [6], the IC90 amounted to 15 nM.

In the case of `O=C1N(Cc2cccc(NCc3nc4ccccc4s3)c2)[C@H](Cc2ccccc2)[C@H](O)[C@@H](O)[C@@H](Cc2ccccc2)N1Cc1ccc2[nH]ncc2c1`, the affinity in data set [1], expressed as Ki, was 0.059 nM. The figures for the IC90 mutant/IC90 WT in data set [2], in data set [3] and in data set [5] were 3.3, 20 and 25, respectively. The compound also showed an IC90 in data set [6] of 5 nM.

`Nc1cccc(CN2C(=O)N(Cc3cccc(N)c3)[C@H](Cc3ccccc3)[C@H](O)[C@@H](O)[C@H]2Cc2ccccc2)c1` [MOZENAVIR]: the IC90 mutant/IC90 WT in data set [7] was determined as 27; in data set [2], 10; in data set [3], 100; in data set [5], 49. The IC90 in data set [6] amounted to 130 nM.

`O=C1N(Cc2cccc(-c3nc[nH]n3)c2)[C@H](Cc2ccccc2)[C@H](O)[C@@H](O)[C@@H](Cc2ccccc2)N1Cc1ccc2[nH]ncc2c1` returned a Ki in data set [1] of 0.041 nM. Further, the IC90 mutant/IC90 WT in data set [2] stood at 3.3; in data set [3] it was 18; in data set [5], 3.8. In data set [6], the IC90 stood at 24 nM.

Compound `Nc1ccc(CN2C(=O)N(Cc3ccc4[nH]ncc4c3)[C@H](Cc3ccccc3)[C@H](O)[C@@H](O)[C@H]2Cc2ccccc2)cc1-c1cc[nH]n1` yielded a Ki in data set [1] of 0.025 nM. In addition, the IC90 mutant/IC90 WT in data set [2] turned out to be 2.2; in data set [3] it was 20; in data set [5], 2.1. The compound also returned an IC90 in data set [6] of 22 nM.

The compound `N=C(NO)c1cccc(CN2C(=O)N(Cc3cccc(/C(N)=N/O)c3)[C@H](Cc3ccccc3)[C@H](O)[C@@H](O)[C@H]2Cc2ccccc2)c1` registered a Ki in data set [1] of under 0.01 nM. Moreover, the IC90 mutant/IC90 WT was 1 in data set [2] and 0.7 in data set [3]. The same compound yielded a 90% effect concentration (IC90) in data set [6] of 300 nM.

For `Cc1ccc(NC(=O)c2cccc(CN3C(=O)N(Cc4ccc5[nH]ncc5c4)[C@H](Cc4ccccc4)[C@H](O)[C@@H](O)[C@H]3Cc3ccccc3)c2)nc1`, in data set [1], the inhibitory constant (Ki) came to 0.048 nM. The compound further had a Cmax in data set [4] of under 50 nM. In data set [6], the 90% effect level (IC90) was put at 4 nM.

For `O=C(Nc1ncc[nH]1)c1cccc(CN2C(=O)N(Cc3cccc(C(=O)Nc4ncc[nH]4)c3)[C@H](Cc3ccccc3)[C@H](O)[C@@H](O)[C@H]2Cc2ccccc2)c1`, the IC90 mutant/IC90 WT in data set [7] is 0.4; in data set [2], 0.7; in data set [3], 0.7; in data set [5], 0.2. The compound also displayed an IC90 in data set [6] of 60 nM.

As for `Nc1ccc(CN2C(=O)N(Cc3ccc4[nH]ncc4c3)[C@H](Cc3ccccc3)[C@H](O)[C@@H](O)[C@H]2Cc2ccccc2)cc1-n1cccn1`, the affinity in data set [1] corresponds to a Ki of 0.045 nM. Also, the IC90 mutant/IC90 WT in data set [2] came out at 3.3; in data set [3], 50; in data set [5], 70. For the same compound, it took 6 nM to reach the 90% level in data set [6] (IC90).

The compound `Nc1ccc(CN2C(=O)N(Cc3ccc4[nH]ncc4c3)[C@H](Cc3ccccc3)[C@H](O)[C@@H](O)[C@H]2Cc2ccccc2)cc1-n1cncn1` yielded a Ki in data set [1] of 0.029 nM. The IC90 mutant/IC90 WT in data set [2] came to 1; in data set [3], 20; in data set [5] it was 9. For the same compound, the Cmax in data set [4] was determined as 500 nM. This compound also gave an IC90 in data set [6] of 35 nM.

In turn, `O=C1N(Cc2cccc(NCc3nc4ccccc4[nH]3)c2)[C@H](Cc2ccccc2)[C@H](O)[C@@H](O)[C@@H](Cc2ccccc2)N1Cc1ccc2[nH]ncc2c1` gave a Ki in data set [1] of 0.016 nM. The IC90 mutant/IC90 WT in data set [2] stood at 1; in data set [3], 3. The IC90 in data set [6] is 63 nM.

For `O=C(Cn1cncn1)c1cccc(CN2C(=O)N(Cc3ccc4[nH]ncc4c3)[C@H](Cc3ccccc3)[C@H](O)[C@@H](O)[C@H]2Cc2ccccc2)c1`, the affinity in data set [1] corresponds to a Ki of 0.022 nM. In data set [4], this compound showed a Cmax of 150 nM. The IC90 in data set [6] amounted to 51 nM.
